# How the values were obtained:
# Assay type in all cases: biochemical
# PTP-PEST = biological target: T1, PTP-PEST (Homo sapiens, UniProt Q05209); experiment: PTP assay with pY peptide substrates, PTP-PEST; conditions: for Km / kcat / kcat/KM x10^6: catalytic domain, 100 mM HEPES pH 7.4, monitored at 282 nm
# T1 sequence (Q05209 5-300): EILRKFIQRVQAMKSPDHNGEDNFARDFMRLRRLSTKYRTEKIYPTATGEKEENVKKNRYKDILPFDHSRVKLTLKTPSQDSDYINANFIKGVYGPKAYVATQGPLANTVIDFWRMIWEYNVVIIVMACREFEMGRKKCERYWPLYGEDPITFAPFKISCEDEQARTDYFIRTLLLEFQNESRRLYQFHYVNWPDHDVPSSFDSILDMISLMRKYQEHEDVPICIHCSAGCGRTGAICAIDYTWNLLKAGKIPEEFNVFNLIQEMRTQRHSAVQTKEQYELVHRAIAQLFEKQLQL
# PTPRC = biological target: T2, PTPRC (Homo sapiens, UniProt P08575); experiment: PTP assay, PTPRC; conditions: for Km / kcat / kcat/KM x10^6: catalytic domain, 100 mM HEPES pH 7.4, monitored at 282 nm
# T2 sequence (P08575 620-1236): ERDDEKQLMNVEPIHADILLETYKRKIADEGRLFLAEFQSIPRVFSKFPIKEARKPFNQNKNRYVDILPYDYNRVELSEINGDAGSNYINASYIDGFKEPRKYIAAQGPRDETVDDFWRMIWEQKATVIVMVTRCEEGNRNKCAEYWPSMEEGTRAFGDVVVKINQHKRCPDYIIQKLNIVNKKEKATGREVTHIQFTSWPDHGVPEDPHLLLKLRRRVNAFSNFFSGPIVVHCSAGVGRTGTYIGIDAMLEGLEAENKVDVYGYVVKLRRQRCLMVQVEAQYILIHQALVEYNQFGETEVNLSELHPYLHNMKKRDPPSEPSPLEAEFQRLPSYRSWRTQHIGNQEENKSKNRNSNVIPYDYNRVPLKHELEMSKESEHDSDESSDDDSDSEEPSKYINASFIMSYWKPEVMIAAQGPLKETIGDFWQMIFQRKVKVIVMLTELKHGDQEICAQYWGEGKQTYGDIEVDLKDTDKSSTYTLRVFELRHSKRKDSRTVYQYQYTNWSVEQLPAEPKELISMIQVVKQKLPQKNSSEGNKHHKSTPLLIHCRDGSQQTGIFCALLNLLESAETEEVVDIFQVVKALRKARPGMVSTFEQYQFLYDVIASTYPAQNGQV
# Method in brief: (§1)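 His-tagged catalytic domains were made in E. coli: PTPD2 aa 876–1187 and PTPRC aa 620–1236 with N-terminal tags, PTPD1 aa 875–1174 and SHP-2 aa 199–593 with C-terminal tags. Enzyme was added at 0.5–20000 nM final. A282 (Δε 1102 M−1 cm−1) was followed. Constants came from Michaelis–Menten fits of initial rates (<60 s), or from fits of progress curves run to substrate depletion.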
# PTPD2 = biological target: T3, PTPD2 (Homo sapiens, UniProt Q15678); experiment: PTP assay, PTPD2; conditions: for Km / kcat / kcat/KM x10^6: catalytic domain, 100 mM HEPES pH 7.4, monitored at 282 nm
# T3 sequence (Q15678 876-1187): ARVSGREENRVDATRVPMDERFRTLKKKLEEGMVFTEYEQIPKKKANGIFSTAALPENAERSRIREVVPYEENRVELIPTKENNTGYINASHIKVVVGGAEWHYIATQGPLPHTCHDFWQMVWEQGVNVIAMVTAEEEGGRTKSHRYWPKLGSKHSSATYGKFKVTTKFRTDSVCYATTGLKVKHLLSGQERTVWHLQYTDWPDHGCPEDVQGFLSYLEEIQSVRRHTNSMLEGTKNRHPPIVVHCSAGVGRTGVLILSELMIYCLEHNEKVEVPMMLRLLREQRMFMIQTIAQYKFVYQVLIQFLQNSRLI
# Method in brief: as §1
# HePTP = biological target: T4, HePTP (Homo sapiens, UniProt P35236); experiment: PTP assay, HePTP
# T4 sequence (P35236 43-356): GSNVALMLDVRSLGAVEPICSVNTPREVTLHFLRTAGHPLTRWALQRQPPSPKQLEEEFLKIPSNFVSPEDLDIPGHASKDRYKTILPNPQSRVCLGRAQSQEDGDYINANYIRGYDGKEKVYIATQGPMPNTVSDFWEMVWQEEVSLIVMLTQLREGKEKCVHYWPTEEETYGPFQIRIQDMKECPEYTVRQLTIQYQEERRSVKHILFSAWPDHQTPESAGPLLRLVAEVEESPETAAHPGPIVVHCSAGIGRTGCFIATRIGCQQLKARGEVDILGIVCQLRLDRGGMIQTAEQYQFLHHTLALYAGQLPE
# PTPRD = biological target: T5, PTPRD (Homo sapiens, UniProt P23468); experiment: PTP assay, PTPRD
# T5 sequence (P23468 1299-1899): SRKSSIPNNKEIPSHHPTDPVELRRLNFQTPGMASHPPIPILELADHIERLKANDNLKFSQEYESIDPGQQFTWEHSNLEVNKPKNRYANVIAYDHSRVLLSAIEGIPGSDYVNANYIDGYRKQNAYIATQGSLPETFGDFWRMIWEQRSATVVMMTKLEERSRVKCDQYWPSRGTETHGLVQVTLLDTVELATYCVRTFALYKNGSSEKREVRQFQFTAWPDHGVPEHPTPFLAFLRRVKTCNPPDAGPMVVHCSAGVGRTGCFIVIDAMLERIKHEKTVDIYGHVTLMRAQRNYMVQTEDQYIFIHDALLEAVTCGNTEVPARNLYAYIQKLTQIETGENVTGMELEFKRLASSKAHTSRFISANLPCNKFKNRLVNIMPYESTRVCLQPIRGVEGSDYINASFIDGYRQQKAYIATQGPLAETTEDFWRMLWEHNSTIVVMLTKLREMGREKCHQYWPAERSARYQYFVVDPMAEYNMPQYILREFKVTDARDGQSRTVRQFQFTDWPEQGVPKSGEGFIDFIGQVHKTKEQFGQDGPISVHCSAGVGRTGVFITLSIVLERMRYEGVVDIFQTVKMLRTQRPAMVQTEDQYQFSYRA
# PTPD1 = biological target: T6, PTPD1 (Homo sapiens, UniProt Q16825); experiment: PTP assay, PTPD1
# T6 sequence (Q16825 875-1174): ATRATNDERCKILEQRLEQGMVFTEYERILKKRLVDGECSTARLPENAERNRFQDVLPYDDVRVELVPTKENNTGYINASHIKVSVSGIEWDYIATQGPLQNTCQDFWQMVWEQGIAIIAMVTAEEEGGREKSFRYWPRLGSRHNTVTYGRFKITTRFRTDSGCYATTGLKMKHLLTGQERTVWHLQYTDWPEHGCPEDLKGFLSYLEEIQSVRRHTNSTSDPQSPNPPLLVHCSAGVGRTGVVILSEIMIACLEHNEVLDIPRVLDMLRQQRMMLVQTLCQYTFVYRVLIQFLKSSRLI
# Method in brief: as §1
# [1] = kcat/KM of neutral peptide over basic Ac-YRKRFpYRYKF-NH2
# [2] = catalytic domain, 100 mM HEPES pH 7.4, monitored at 282 nm
# [3] = kcat/KM of acidic peptide over basic Ac-YRKRFpYRYKF-NH2
# [4] = kcat/KM of acidic peptide over neutral Ac-SASASpYSASA-NH2
Substance,Km (PTP-PEST) [µM],kcat (PTP-PEST) [s⁻¹],kcat/KM x10^6 (PTP-PEST),Km (PTPRC) [µM],kcat (PTPRC) [s⁻¹],kcat/KM x10^6 (PTPRC),Km (PTPD2) [µM],kcat (PTPD2) [s⁻¹],kcat/KM x10^6 (PTPD2),kcat/KM x10^6 (HePTP; [2]),kcat/KM x10^6 (PTPRD; [2]),kcat/KM x10^6 (PTPD1; [2]),also measured
Ac-SASASpYSASA-NH2,800 ± 10,160 ± 2,0.20 x10^6 M^−1 s^−1,170 ± 20,340 ± 50,2.0 x10^6 M^−1 s^−1,9.4 ± 0.4,0.12 ± 0.006,0.013 x10^6 M^−1 s^−1,0.0006 x10^6 M^−1 s^−1,0.00068 x10^6 M^−1 s^−1,0.0000038 x10^6 M^−1 s^−1,Neutral/Basic ratio of kcat/KM values (PTPRC; [1]): 41; Neutral/Basic ratio of kcat/KM values (PTPD2; [1]): 160; Neutral/Basic ratio of kcat/KM values (PTPRD; [1]): 1; Neutral/Basic ratio of kcat/KM values (PTPD1; [1]): 0.7
Ac-YDEDFpYDYEF-NH2,2.2 ± 0.5,470 ± 10,220 x10^6 M^−1 s^−1,7 ± 0.9,300 ± 20,43 x10^6 M^−1 s^−1,0.7 ± 0.09,0.073 ± 0.003,0.11 x10^6 M^−1 s^−1,0.025 x10^6 M^−1 s^−1,0.014 x10^6 M^−1 s^−1,0.0012 x10^6 M^−1 s^−1,Acidic/Basic ratio of kcat/KM values (PTP-PEST; [3]): 150000; Acidic/Neutral ratio of kcat/KM values (PTP-PEST; [4]): 1100; Acidic/Basic ratio of kcat/KM values (PTPRC; [3]): 880; Acidic/Neutral ratio of kcat/KM values (PTPRC; [4]): 22; Acidic/Basic ratio of kcat/KM values (PTPD2; [3]): 1300; Acidic/Neutral ratio of kcat/KM values (PTPD2; [4]): 8; Km (HePTP; [2]): 280 ± 25 µM; kcat (HePTP; [2]): 7.0 ± 0.3 s⁻¹; Acidic/Basic ratio of kcat/KM values (HePTP; [3]): 2500; Acidic/Neutral ratio of kcat/KM values (HePTP; [4]): 42; Km (PTPRD; [2]): > 60 µM; kcat (PTPRD; [2]): >0.86 s⁻¹; Acidic/Basic ratio of kcat/KM values (PTPRD; [3]): 21; Acidic/Neutral ratio of kcat/KM values (PTPRD; [4]): 21; Km (PTPD1; [2]): 26 ± 5 µM; kcat (PTPD1; [2]): 0.032 ± 0.005 s⁻¹; Acidic/Basic ratio of kcat/KM values (PTPD1; [3]): 220; Acidic/Neutral ratio of kcat/KM values (PTPD1; [4]): 330
Ac-YRKRFpYRYKF-NH2,–,–,0.0015 x10^6 M^−1 s^−1,–,–,0.049 x10^6 M^−1 s^−1,–,–,0.000082 x10^6 M^−1 s^−1,0.000010 x10^6 M^−1 s^−1,0.0007 x10^6 M^−1 s^−1,0.0000057 x10^6 M^−1 s^−1,–

# Reference: publication PMC3954597 (Biochemistry, 2014)
